Beta cell apopt: blocks beta cell apoptosis | AID 435005 | protection from apoptosis, % (no concentration beside the values) | INS-1E cytokine-induced death, ATP luminescence, 48 h; percent of positive-control rescue, neutral wells zero | 300,000 tested, 0.8% active;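 active = Every replicate reaches about 75%, or at least half do and their mean reaches it too, limit read from the data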;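 also: higher means more ATP so stronger rescue from cytokine killing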
CSC inhib: cancer stem cell inhibition. cancer stem cell-like cells viability, luminescence. inhibition, % at 7.5 µM. 300,000 tested, 1.1% active. AID 2717; in the data active = inhibition above about 75%; tested in HMLE shEcad cells
WT yeast gro inh: growth inhibition of WT yeast, mitochondrial fusion screen; inhibition, % at 10 µM; 190,000 tested, 2.1% active; mitochondrial fusion phenotypic screen, WT strain; in the data active = inhibition above about 58%; tested in S. cerevisiae
T cruzi repl: T. cruzi replication inhibition | T. cruzi beta-gal in NIH3T3, luminescence, 90 h | AID 1885 | inhibition, % (test concentration not listed) | 300,000 tested, 1.4% active;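 active = mean inhibition across valid replicates above about 55%, limit read from the data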;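 also: signal also drops with host cell toxicity which is not excluded here; higher percent means less beta-gal luminescence so fewer parasites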
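Test system: β-gal T. cruzi (Tulahuen C4) inside NIH/3T3 cells / Quantity: 5,000 cells/well / Measured by: luminescence from GalScreen with 0.05% NP40, read after 60 min / Medium: DMEM plus 2% FBS / Measure: parasite load inhibition, % / Reagent: Tulahuen C4 trypomastigotes, 5000/well / Schedule: co-culture of at least 90 h after 3 h attachment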
Mot1-301 SUMO: SUMOylation pathway inhibition by Mot1-301 growth rescue; S. cerevisiae Mot1-301 growth rescue, ATP luminescence, 38.5C; percent above DMSO median, 100 means doubled; growth rescue, % at 18.8 µM; 320,000 tested, 1% active;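 active = every valid replicate shows activation above 250% relative to neutral control wells; inactive = the rest, any valid replicate at or below 250%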
Efflux pump inh: inhibitors of Candida antifungal efflux pumps expressed in yeast. S. cerevisiae Candida pump triplex, Nile Red efflux. inhibition, % at 10 µM. 330,000 tested, 0.44% active. AID 485275;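 active = plate passing quality check with inhibition over a set limit, or well fluorescence over plate mean plus 4 SD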;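 also: Nile Red retained in pooled yeast measured as flow cytometry median fluorescence; higher means more Nile Red kept so more efflux inhibition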
Yeast cmpd fluor: compound fluorescence in yeast efflux pump counter-screen; shares compounds with Efflux pump inh; fluorescence ratio to DMSO, % at 10 µM; S. cerevisiae AD/pABC3, flow cytometry; 1,700 tested, 4% active; AID 588517;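 active = fluorescence ratio to DMSO above its plate's cutoff, the plate mean ratio plus 5 SD, cut at about 210% in these data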;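 also: unstained yeast with no Nile Red so the signal is compound autofluorescence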
CaMdr1 efflux inh: inhibitors of Candida albicans Mdr1 efflux pump; shares compounds with Efflux pump inh; S. cerevisiae AD/CaMDR1, Nile Red efflux, flow cytometry; inhibition, % at 10 µM; 1,700 tested, 1% active; AID 588518; in the data active = inhibition above about 26%;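 also: higher means more Nile Red retained so more efflux inhibition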
Cdr2 pump inh: blocks the Candida albicans Cdr2 efflux pump in yeast | shares compounds with Efflux pump inh | S. cerevisiae AD/CaCDR2, Nile Red retention, flow cytometry | Nile Red retention ratio vs DMSO, % at 10 µM | 1,700 tested, 4% active | AID 588520; in the data active = Nile Red retention ratio vs DMSO above about 190%;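 also: higher ratio means more blocking of Cdr2 efflux of the dye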
CaCdr1 efflux inh: blocks the Candida albicans Cdr1 efflux pump in yeast; shares compounds with Efflux pump inh; S. cerevisiae AD/CaCDR1, Nile Red efflux, flow cytometry; inhibition, % at 10 µM; 1,700 tested, 1% active; AID 588522;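 active = inhibition above the screen-wide mean plus twice its standard deviation, cut at about 32% in these data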
Hits are given with their value. Most compounds without a hit are left out; they make up all but 4.8% or so of the library.

How did COc1ccc(CCCc2nnc(SCC(=O)Nc3cc(C)c(C)cc3Br)o2)cc1 do in these assays?
Beta cell apopt: inactive; CSC inhib: inactive; WT yeast gro inh: inactive; T cruzi repl: inactive; Mot1-301 SUMO: inactive; Efflux pump inh: 0.8; Yeast cmpd fluor: inactive; CaMdr1 efflux inh: inactive; Cdr2 pump inh: inactive; CaCdr1 efflux inh: inactive

What do the screens show for `CSc1ccccc1NC(=O)Nc1cccc2ccccc12`?
Beta cell apopt: inactive; CSC inhib: inactive; Mot1-301 SUMO: inactive; Efflux pump inh: inactive

How did CCOC(=O)c1c(O)c2cccc3c2n(c1=O)CC3 do in these assays?
Beta cell apopt: inactive; CSC inhib: inactive; T cruzi repl: inactive; Mot1-301 SUMO: inactive; Efflux pump inh: inactive; Yeast cmpd fluor: inactive; CaMdr1 efflux inh: inactive; Cdr2 pump inh: inactive; CaCdr1 efflux inh: inactive

How did Cc1ccc(-n2nc3c(=O)n(CCCC(=O)NCc4ccc(C)o4)nc(C)c3c2C)cc1 do in these assays?
Beta cell apopt: inactive; CSC inhib: inactive; T cruzi repl: inactive; Mot1-301 SUMO: inactive; Efflux pump inh: inactive; Yeast cmpd fluor: inactive; CaMdr1 efflux inh: inactive; Cdr2 pump inh: inactive; CaCdr1 efflux inh: inactive

Results for Cc1ccc(SCC(=O)N(Cc2nc(-c3ccccc3)no2)C(C)C)cc1 ?
Beta cell apopt: inactive; CSC inhib: inactive; WT yeast gro inh: inactive; T cruzi repl: inactive; Mot1-301 SUMO: inactive; Efflux pump inh: 1.5; Yeast cmpd fluor: inactive; CaMdr1 efflux inh: inactive; Cdr2 pump inh: inactive; CaCdr1 efflux inh: inactive

How did CN(C(=O)COC(=O)c1cc(S(=O)(=O)N2CCOCC2)ccc1F)C1CCS(=O)(=O)C1 (stereo not given) do in these assays?
Beta cell apopt: inactive; CSC inhib: inactive; T cruzi repl: inactive; Mot1-301 SUMO: inactive; Efflux pump inh: inactive

Results for O=C(c1ccccc1C(=O)N1CCN(c2ccccc2F)CC1)N1CCN(c2ccccc2F)CC1 ?
Beta cell apopt: inactive; CSC inhib: inactive; WT yeast gro inh: inactive; T cruzi repl: inactive; Mot1-301 SUMO: inactive; Efflux pump inh: inactive

How did CCOC(CNC(=O)CN1C(=O)COc2ccc(S(=O)(=O)N3CC(C)CC(C)C3)cc21)OCC (stereo not given) do in these assays?
Beta cell apopt: inactive; T cruzi repl: inactive; Mot1-301 SUMO: inactive; Efflux pump inh: inactive

How did Cc1cccc(NC(=S)N(CCN(C)C)Cc2cccs2)c1 do in these assays?
Beta cell apopt: inactive; CSC inhib: inactive; WT yeast gro inh: inactive; T cruzi repl: inactive; Mot1-301 SUMO: inactive; Efflux pump inh: 1.0; Yeast cmpd fluor: inactive; CaMdr1 efflux inh: inactive; Cdr2 pump inh: inactive; CaCdr1 efflux inh: inactive

How did C=CCNC(=O)C(=O)Nc1ccc2c(c1)N(S(=O)(=O)c1cccs1)CCC2 do in these assays?
Beta cell apopt: inactive; T cruzi repl: inactive; Mot1-301 SUMO: inactive; Efflux pump inh: inactive

What do the screens show for `COc1ccccc1-c1sc2cc3c(cc2c1-c1ccc(OCCN2CCOCC2)cc1)OCO3`?
Efflux pump inh: inactive; Yeast cmpd fluor: inactive; CaMdr1 efflux inh: inactive; Cdr2 pump inh: inactive; CaCdr1 efflux inh: inactive

What do the screens show for `COc1cc(/C=C2\SC(=S)N(NC(=O)c3cccnc3)C2=O)ccc1O`?
Beta cell apopt: inactive; CSC inhib: inactive; T cruzi repl: inactive; Mot1-301 SUMO: inactive; Efflux pump inh: inactive; Yeast cmpd fluor: inactive; CaMdr1 efflux inh: inactive; Cdr2 pump inh: inactive; CaCdr1 efflux inh: inactive

Results for Cc1ccc(CN2CCc3c(OCC(=O)Nc4cc(C)ccc4C)cccc3C2=O)cc1 ?
CSC inhib: inactive; WT yeast gro inh: inactive; T cruzi repl: inactive; Mot1-301 SUMO: inactive; Efflux pump inh: inactive

What do the screens show for `Cc1ccc(NC(=S)N(CCN(C)C)Cc2cccs2)c(C)c1`?
Beta cell apopt: inactive; CSC inhib: inactive; WT yeast gro inh: inactive; T cruzi repl: inactive; Mot1-301 SUMO: inactive; Efflux pump inh: inactive

Results for COc1ccc(OC(=O)c2cnn(-c3ccccc3)c2C)cc1 ?
Beta cell apopt: inactive; CSC inhib: inactive; WT yeast gro inh: inactive; T cruzi repl: inactive; Mot1-301 SUMO: inactive; Efflux pump inh: inactive

What do the screens show for `COc1ccc(S(=O)(=O)N2CCC(C(=O)NC(c3nc4ccccc4[nH]3)C(C)C)CC2)cc1` (stereo not given)?
Beta cell apopt: inactive; CSC inhib: inactive; Mot1-301 SUMO: inactive; Efflux pump inh: inactive

Results for CN1CCN(c2ccccc2NC(=O)c2ccc(-c3ccc(Cl)c(Cl)c3)o2)CC1 ?
Beta cell apopt: inactive; CSC inhib: 90; T cruzi repl: inactive; Mot1-301 SUMO: inactive; Efflux pump inh: 8.1; Yeast cmpd fluor: inactive; CaMdr1 efflux inh: inactive; Cdr2 pump inh: inactive; CaCdr1 efflux inh: inactive

Results for COc1cccc(C2CC(c3ccccc3)=NN2S(=O)(=O)c2ccc(C)cc2)c1OC (stereo not given) ?
Beta cell apopt: inactive; CSC inhib: inactive; WT yeast gro inh: inactive; T cruzi repl: inactive; Mot1-301 SUMO: inactive; Efflux pump inh: 1.4; Yeast cmpd fluor: inactive; CaMdr1 efflux inh: inactive; Cdr2 pump inh: inactive; CaCdr1 efflux inh: inactive

How did COc1ccc(CNCC(=O)Nc2cc(C)nn2-c2nc(C)cc(C)n2)cc1OC do in these assays?
Beta cell apopt: inactive; CSC inhib: inactive; T cruzi repl: inactive; Mot1-301 SUMO: inactive; Efflux pump inh: inactive

Results for COc1ccc(CCC(C)NC2CCCCCCC2)cc1 (stereo not given) ?
Beta cell apopt: inactive; CSC inhib: inactive; T cruzi repl: inactive; Mot1-301 SUMO: inactive; Efflux pump inh: inactive

Results for O=C(NC(Cc1ccccc1)C(=O)O)c1ccc(S(=O)(=O)N2CCCCC2)cc1 (stereo not given) ?
Beta cell apopt: inactive; CSC inhib: inactive; WT yeast gro inh: inactive; T cruzi repl: inactive; Mot1-301 SUMO: inactive; Efflux pump inh: 6.7; Yeast cmpd fluor: inactive; CaMdr1 efflux inh: inactive; Cdr2 pump inh: inactive; CaCdr1 efflux inh: inactive

What do the screens show for `Cc1ccc(/C=c2\sc3nc(-c4ccccc4Br)nn3c2=O)o1`?
Beta cell apopt: inactive; WT yeast gro inh: inactive; T cruzi repl: inactive; Mot1-301 SUMO: inactive; Efflux pump inh: inactive; Yeast cmpd fluor: inactive; CaMdr1 efflux inh: inactive; Cdr2 pump inh: inactive; CaCdr1 efflux inh: inactive

How did CCOC(=O)C1CCN(S(=O)(=O)c2ccc3c(c2)CCN3C(=O)C2CCC2)CC1 do in these assays?
Beta cell apopt: inactive; CSC inhib: inactive; T cruzi repl: inactive; Mot1-301 SUMO: inactive; Efflux pump inh: inactive; Yeast cmpd fluor: inactive; CaMdr1 efflux inh: inactive; Cdr2 pump inh: inactive; CaCdr1 efflux inh: inactive

Results for COc1ccc(N2CCN(CCCNC(=O)C(=O)c3c(C)n(C)c4ccccc34)CC2)cc1 ?
Beta cell apopt: inactive; CSC inhib: inactive; T cruzi repl: inactive; Mot1-301 SUMO: inactive; Efflux pump inh: inactive

Bioassay records (PubChem)
